This note sets out measurements from ChEMBL document CHEMBL4304739, “Discovery of 3-(Indol-5-yl)-indazole Derivatives as Novel Myeloid Differentiation Protein 2/Toll-like Receptor 4 Antagonists for Treatment of Acute Lung Injury” (J Med Chem, 2019).

SMILES strings stand for the structures. Calls of active or inactive are those of the source. The rule behind the calls is not given here.

The target of experiment [1] is Tyrosine-protein kinase ABL1 (Homo sapiens) (UniProt P00519). Briefly: Inhibition of wild-type human non-phosphorylated ABL1 (S229 to K512 residues) expressed in mammalian expression system at 1 uM by Kinomescan method. A digest of the protocol: (§1)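 KINOMEscan competition binding screen at 1 μM compound. Results reported as % of control = (test − positive control)/(DMSO negative control − positive control) × 100, where lower values mean stronger hits.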
Chain of Tyrosine-protein kinase ABL1 (Homo sapiens) (P00519 whole entry, the tested form may be a part): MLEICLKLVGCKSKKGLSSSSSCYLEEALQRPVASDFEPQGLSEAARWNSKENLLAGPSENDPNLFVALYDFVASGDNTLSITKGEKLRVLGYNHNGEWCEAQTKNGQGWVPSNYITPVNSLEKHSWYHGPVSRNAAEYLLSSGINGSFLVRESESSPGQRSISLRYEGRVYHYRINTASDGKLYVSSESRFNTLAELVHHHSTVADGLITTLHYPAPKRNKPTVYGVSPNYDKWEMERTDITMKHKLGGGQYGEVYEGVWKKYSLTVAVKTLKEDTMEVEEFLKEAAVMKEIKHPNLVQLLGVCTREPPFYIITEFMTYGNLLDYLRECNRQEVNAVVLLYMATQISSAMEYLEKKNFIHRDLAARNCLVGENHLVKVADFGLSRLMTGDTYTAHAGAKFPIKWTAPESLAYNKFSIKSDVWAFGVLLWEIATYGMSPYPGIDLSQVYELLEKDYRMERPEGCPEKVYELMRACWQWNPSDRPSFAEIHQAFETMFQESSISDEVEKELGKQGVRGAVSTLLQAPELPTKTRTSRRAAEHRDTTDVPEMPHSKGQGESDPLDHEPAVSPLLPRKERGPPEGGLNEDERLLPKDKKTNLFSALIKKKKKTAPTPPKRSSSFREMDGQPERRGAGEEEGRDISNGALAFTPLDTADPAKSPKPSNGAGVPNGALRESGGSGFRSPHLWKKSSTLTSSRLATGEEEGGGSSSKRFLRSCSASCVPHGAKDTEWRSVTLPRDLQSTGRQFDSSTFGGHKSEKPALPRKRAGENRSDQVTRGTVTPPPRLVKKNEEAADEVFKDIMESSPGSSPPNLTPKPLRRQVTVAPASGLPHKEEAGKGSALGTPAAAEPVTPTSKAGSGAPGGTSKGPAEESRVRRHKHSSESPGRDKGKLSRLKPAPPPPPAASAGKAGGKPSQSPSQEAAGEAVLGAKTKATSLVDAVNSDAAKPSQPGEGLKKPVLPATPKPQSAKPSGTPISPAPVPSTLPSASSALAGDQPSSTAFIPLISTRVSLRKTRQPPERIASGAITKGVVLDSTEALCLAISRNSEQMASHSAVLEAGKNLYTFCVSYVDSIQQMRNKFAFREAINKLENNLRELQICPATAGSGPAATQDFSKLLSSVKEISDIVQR

The target in experiment [2] is RAC-beta serine/threonine-protein kinase (Homo sapiens) (UniProt P31751). Nature of the experiment: Inhibition of wild-type human partial length AKT2 expressed in bacterial expression system at 1 uM by Kinomescan method. A digest of the protocol:
as §1

The subject of another experiment is Mus musculus. Briefly: Antiinflammatory activity in LPS-induced C57BL/6 mouse model of acute lung injury assessed as reduction in IL33 mRNA level at 10 mg/kg, iv pretreated for 15 mins followed by LPS stimulation and measured after 6 hrs by SYBR green staining-based qRT-PCR analysis. The experiment is classed as functional, organism-based. A digest of the protocol: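 Total lung RNA extracted, with DNase I removal of residual DNA. Quantitative PCR with mouse gene primers; each gene normalized to β-actin. C57BL/6 mice given compound iv 15 min before intraperitoneal LPS (20 mg/kg) and killed at 6 h.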
(In general: Quantitative PCR measures a nucleic acid by following its amplification.)

In experiment [3] the target is Serine/threonine-protein kinase 32C (Homo sapiens) (UniProt Q86UX6). Nature of the experiment: Inhibition of wild-type human partial length YANK3 (M68 to G486 residues) expressed in bacterial expression system at 1 uM by Kinomescan method. A digest of the protocol: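 Single-concentration screen at 1 μM on the KINOMEscan panel (98 kinases), run by the platform provider. Results are given as percent of control: % Ctrl = [(test signal − positive control signal)/(negative control signal − positive control signal)] × 100. DMSO serves as negative control (100% Ctrl) and a control compound as positive control (0% Ctrl). Lower values mean stronger binding hits.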
Chain of Serine/threonine-protein kinase 32C (Homo sapiens) (Q86UX6 whole entry, the tested form may be a part): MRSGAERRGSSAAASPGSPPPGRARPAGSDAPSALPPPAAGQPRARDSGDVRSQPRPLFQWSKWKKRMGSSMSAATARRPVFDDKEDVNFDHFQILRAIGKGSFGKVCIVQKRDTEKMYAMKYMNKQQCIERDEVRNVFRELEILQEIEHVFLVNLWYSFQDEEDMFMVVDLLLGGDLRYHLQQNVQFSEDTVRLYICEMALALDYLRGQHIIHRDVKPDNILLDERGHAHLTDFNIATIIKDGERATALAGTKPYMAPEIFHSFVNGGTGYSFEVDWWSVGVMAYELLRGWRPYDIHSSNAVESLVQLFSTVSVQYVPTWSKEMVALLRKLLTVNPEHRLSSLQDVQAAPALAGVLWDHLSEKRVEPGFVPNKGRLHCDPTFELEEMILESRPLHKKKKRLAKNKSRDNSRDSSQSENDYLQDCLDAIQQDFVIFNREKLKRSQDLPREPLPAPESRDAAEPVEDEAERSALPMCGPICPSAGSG

In experiment [4] the target is Aurora kinase A (Homo sapiens) (UniProt O14965). Nature of the experiment: Inhibition of wild-type human partial length AURKA (E122 to K401 residues) expressed in mammalian expression system at 1 uM by Kinomescan method. The gist of the method:
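Binding-competition screen on the KINOMEscan platform, run by the provider, with the test compound at 1 μM. Readout is percent of control: (test signal − positive control signal)/(negative control signal − positive control signal) × 100. The DMSO negative control is set as 100% Ctrl and a control compound as 0% Ctrl. Lower values mean stronger hits.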

Chain of Aurora kinase A (Homo sapiens) (O14965 whole entry, the tested form may be a part): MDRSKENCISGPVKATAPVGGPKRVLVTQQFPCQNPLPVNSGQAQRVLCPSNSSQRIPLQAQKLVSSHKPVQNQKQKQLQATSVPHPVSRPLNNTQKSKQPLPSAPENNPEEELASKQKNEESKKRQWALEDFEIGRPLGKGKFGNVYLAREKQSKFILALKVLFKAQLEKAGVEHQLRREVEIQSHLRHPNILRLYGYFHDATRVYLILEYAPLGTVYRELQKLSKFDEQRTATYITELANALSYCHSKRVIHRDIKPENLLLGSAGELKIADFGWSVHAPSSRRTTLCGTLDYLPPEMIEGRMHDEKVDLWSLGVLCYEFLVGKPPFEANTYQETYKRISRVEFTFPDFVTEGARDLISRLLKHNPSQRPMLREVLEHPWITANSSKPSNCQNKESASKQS
Chain of RAC-beta serine/threonine-protein kinase (Homo sapiens) (P31751 whole entry): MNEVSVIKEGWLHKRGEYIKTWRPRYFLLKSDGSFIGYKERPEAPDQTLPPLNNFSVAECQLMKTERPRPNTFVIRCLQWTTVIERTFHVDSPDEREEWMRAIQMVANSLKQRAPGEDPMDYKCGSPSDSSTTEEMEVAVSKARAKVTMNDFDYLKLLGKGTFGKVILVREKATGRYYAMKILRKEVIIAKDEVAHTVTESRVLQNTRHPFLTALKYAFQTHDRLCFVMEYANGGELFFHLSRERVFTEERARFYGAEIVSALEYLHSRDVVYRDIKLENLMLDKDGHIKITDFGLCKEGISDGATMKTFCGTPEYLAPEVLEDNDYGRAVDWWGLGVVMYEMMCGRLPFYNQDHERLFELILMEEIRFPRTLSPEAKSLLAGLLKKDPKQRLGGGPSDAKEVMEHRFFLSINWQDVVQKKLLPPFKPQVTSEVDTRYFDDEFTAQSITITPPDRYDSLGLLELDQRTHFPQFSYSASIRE

In the case of `O=C(Nc1ccc2[nH]nc(-c3ccc4[nH]ccc4c3)c2c1)c1c(Cl)cccc1Cl`, the inhibition entry in experiment [1], in experiment [2], in experiment [3] and in experiment [4] was “inactive” throughout. Moreover, the outcome with Mus musculus was Active.
